Columns and labels:
[1] = biological target: T1, Tyrosine-protein kinase BTK (Homo sapiens, UniProt Q06187); experiment: Inhibition of recombinant human His-tagged full length BTK expressed in baculovirus using biotin labeled peptide substrate after 1 hr by HRTF kinase/TR-FRET assay
[2] = biological target: T1, Tyrosine-protein kinase BTK; experiment: Inhibition of BTK in human Ramos cells assessed as inhibition of anti human IgM-induced calcium influx preincubated for 20 mins in dark followed by anti human IgM induction for 8 mins by FLIPR assay; assay type: cell-based
[3] = Cmax in Sprague-Dawley rat at 4 mg/kg, po by LC/MS/MS analysis; assay type: ADME, organism-based; design: dose 4 mg/kg, route oral; conditions: in vivo
Outline: (§1)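 Three male SD rats (180–240 g) dosed orally, 4 mg/kg, dosing volume 5 mL/kg. Blood sampled at 2, 5, 15, 30 min and 1, 2, 4, 6, 8, 10, 24 h, centrifuged 4000 rpm 5 min at 4 °C. Plasma analysed after protein precipitation by LC/MS/MS in SRM mode with internal standard. Parameters from concentration–time data by noncompartmental analysis.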

[4] = Tmax in Sprague-Dawley rat at 4 mg/kg, po by LC/MS/MS analysis; assay type: ADME, organism-based; conditions: in vivo; outline: as §1
[5] = AUClast in Sprague-Dawley rat at 4 mg/kg, po by LC/MS/MS analysis; assay type: ADME, organism-based; design: dose 4 mg/kg, route oral, time 0 - last; conditions: in vivo; outline: as §1
[6] = Clearance in Sprague-Dawley rat at 4 mg/kg, po by LC/MS/MS analysis; assay type: ADME, organism-based; conditions: in vivo; outline: as §1
[7] = Half life in Sprague-Dawley rat at 4 mg/kg, po by LC/MS/MS analysis; assay type: ADME, organism-based; conditions: in vivo; outline: as §1

T1 sequence (Q06187 whole entry): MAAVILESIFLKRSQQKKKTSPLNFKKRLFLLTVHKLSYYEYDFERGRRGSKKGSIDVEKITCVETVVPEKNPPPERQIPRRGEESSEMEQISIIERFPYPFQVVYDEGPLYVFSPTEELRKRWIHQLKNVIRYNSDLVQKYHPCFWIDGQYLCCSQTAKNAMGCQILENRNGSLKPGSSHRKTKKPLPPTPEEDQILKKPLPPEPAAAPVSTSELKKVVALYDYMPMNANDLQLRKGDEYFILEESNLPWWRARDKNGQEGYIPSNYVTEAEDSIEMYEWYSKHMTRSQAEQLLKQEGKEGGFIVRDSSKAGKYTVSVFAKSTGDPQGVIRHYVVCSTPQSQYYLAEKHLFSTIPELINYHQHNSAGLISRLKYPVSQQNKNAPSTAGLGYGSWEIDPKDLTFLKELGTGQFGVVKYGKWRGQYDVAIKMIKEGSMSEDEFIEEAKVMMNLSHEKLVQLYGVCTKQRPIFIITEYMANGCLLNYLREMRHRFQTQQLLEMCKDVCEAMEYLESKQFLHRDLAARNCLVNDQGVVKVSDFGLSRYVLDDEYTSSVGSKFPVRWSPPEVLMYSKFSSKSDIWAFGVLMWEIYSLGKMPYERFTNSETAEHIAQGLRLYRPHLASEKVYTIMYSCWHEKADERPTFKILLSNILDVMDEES

SMILES | IC50 [1] | IC50 [2] | Cmax [3] | Tmax [4] | AUC(0-t) [5] | CL/F [6] | half-life [7]
Cc1cc2c(-c3cccc(-n4ccc5cc(C6CC6)cc(F)c5c4=O)c3CO)ccnc2[nH]1 | 0.395 µM | 0.213 µM |  |  |  |  | 
CN(C)C(=O)N1CC=C(c2cc3c(-c4cccc(-n5ccc6cc(C7CC7)cc(F)c6c5=O)c4CO)ccnc3[nH]2)CC1 | 0.006 µM | 0.014 µM | 739 ng/mL | 1.9 h | 3420 ng·h/mL | 20 mL/min/kg | 8.9 h
O=C(N1CC=C(c2cc3c(-c4cccc(-n5ccc6cc(C7CC7)cc(F)c6c5=O)c4CO)ccnc3[nH]2)CC1)N1CCOCC1 | 0.0073 µM | 0.042 µM |  |  |  |  | 
O=c1c2c(F)cc(C3CC3)cc2ccn1-c1cccc(-c2ccnc3[nH]c(C4=CCN(C5COC5)CC4)cc23)c1CO | 0.0314 µM | 0.003 µM |  |  |  |  | 
CC(=O)c1ccc(-c2cc3c(-c4cccc(-n5ccc6cc(C7CC7)cc(F)c6c5=O)c4CO)ccnc3[nH]2)cc1 | 0.0213 µM | 0.032 µM |  |  |  |  | 
Nc1cccc(-c2cc3c(-c4cccc(-n5ccc6cc(C7CC7)cc(F)c6c5=O)c4CO)ccnc3[nH]2)c1 | 0.11 µM | 2.41 µM |  |  |  |  | 
CN(C)C(=O)c1ccc(-c2nc3c(-c4cccc(-n5ccc6cc(C7CC7)cc(F)c6c5=O)c4CO)ccnc3[nH]2)cc1 | 0.0333 µM | 0.0927 µM |  |  |  |  | 
Cn1ccc(-c2cc3c(-c4cccc(-n5ccc6cc(C7CC7)cc(F)c6c5=O)c4CO)ccnc3[nH]2)n1 | 0.0206 µM | 0.0095 µM |  |  |  |  | 
O=C(c1ccc(-c2cc3c(-c4cccc(-n5ccc6cc(C7CC7)cc(F)c6c5=O)c4CO)ccnc3[nH]2)cc1)N1CCCCC1 | 0.038 µM | 0.052 µM |  |  |  |  | 
CN(C)C(=O)N1CC=C(c2cc3c(-c4cccc(-n5ccc6cc(C7CC7)cc(F)c6c5=O)c4CO)cccc3[nH]2)CC1 | > 5 µM | > 5 µM |  |  |  |  | 
COc1ccc(-c2cc3c(-c4cccc(-n5ccc6cc(C7CC7)cc(F)c6c5=O)c4CO)ccnc3[nH]2)cc1 | 0.0273 µM | 0.0563 µM |  |  |  |  | 
CC(=O)c1cc(-c2cc3c(-c4cccc(-n5ccc6cc(C7CC7)cc(F)c6c5=O)c4CO)ccnc3[nH]2)cs1 | 0.0781 µM | 0.069 µM |  |  |  |  | 

The remaining lines, values ahead:

IC50 [1] | IC50 [2] | Cmax [3] | Tmax [4] | AUC(0-t) [5] | CL/F [6] | half-life [7] | SMILES
0.0097 µM | 0.027 µM |  |  |  |  |  | CN(C)S(=O)(=O)N1CC=C(c2cc3c(-c4cccc(-n5ccc6cc(C7CC7)cc(F)c6c5=O)c4CO)ccnc3[nH]2)CC1
0.0283 µM | 0.003 µM |  |  |  |  |  | O=c1c2c(F)cc(C3CC3)cc2ccn1-c1cccc(-c2ccnc3[nH]c(C4=CCNCC4)cc23)c1CO
0.0071 µM | 0.41 µM |  |  |  |  |  | CS(=O)(=O)N1CC=C(c2cc3c(-c4cccc(-n5ccc6cc(C7CC7)cc(F)c6c5=O)c4CO)ccnc3[nH]2)CC1
0.0104 µM | 0.016 µM |  |  |  |  |  | O=C(C1CC1)N1CC=C(c2cc3c(-c4cccc(-n5ccc6cc(C7CC7)cc(F)c6c5=O)c4CO)ccnc3[nH]2)CC1
 |  | 134 ng/mL | 4 h | 1050 ng·h/mL | 53.3 mL/min/kg | 4.4 h | CN1CCN(c2ccc(Nc3cc(-c4cccc(-n5ccc6cc(C7CC7)cc(F)c6c5=O)c4CO)cn(C)c3=O)nc2)CC1
0.0121 µM | 0.0942 µM |  |  |  |  |  | CN(C)C(=O)c1ccc(-c2cc3c(-c4cccc(-n5ccc6cc(C7CC7)cc(F)c6c5=O)c4CO)ccnc3[nH]2)cc1
 |  | 422 ng/mL | 0.8 h | 1790 ng·h/mL | 43.3 mL/min/kg | 5.4 h | CN(C)C(=O)N1CC=C(c2cc3c(-c4cccc(-n5ccc6cc(C7CC7)cc(F)c6c5=O)c4CO)ncnc3[nH]2)CC1
0.0067 µM | 0.012 µM |  |  |  |  |  | CC(=O)N1CC=C(c2cc3c(-c4cccc(-n5ccc6cc(C7CC7)cc(F)c6c5=O)c4CO)ccnc3[nH]2)CC1
0.0398 µM | 0.11 µM |  |  |  |  |  | O=c1c2c(F)cc(C3CC3)cc2ccn1-c1cccc(-c2ccnc3[nH]c(-c4ccc(O)cc4)cc23)c1CO
0.0181 µM | 0.069 µM |  |  |  |  |  | O=c1c2c(F)cc(C3CC3)cc2ccn1-c1cccc(-c2ccnc3[nH]c(-c4ccc(CN5CCOCC5)cc4)cc23)c1CO
0.0683 µM | 0.196 µM |  |  |  |  |  | COc1ccc(-c2cc3c(-c4cccc(-n5ccc6cc(C7CC7)cc(F)c6c5=O)c4CO)ccnc3[nH]2)cn1
